Our source for the Activity values is ChEMBL document CHEMBL3232877, “Synthesis and activity of tumor-homing peptide iRGD and histone deacetylase inhibitor valproic acid conjugate” (2014).

Positions of bridges follow the written chain, without caps; N, C: chain ends. Residues, ends and D or L forms follow the SMILES beside them. *: point of attachment. Pentanoyl(2-Pr) = CCCC(CCC)C(=O)*

Format in all cases: functional
Assay [1] relates to DU-145. The assay can be described thus: Cell cycle arrest in human DU145 cells assessed as accumulation of cells at G1 phase at 1.5 mM after 24 hrs by flow cytometry (Rvb =64.7 %).
Assay [2] concerns DU-145. The experiment in a line: Cell cycle arrest in human DU145 cells assessed as accumulation of cells at G2 phase at 1.5 mM after 24 hrs by flow cytometry (reference value: 22.1 %). Background: A flow cytometer gives signals particle by particle.
Assay [3] deals with DU-145. The experiment in a line: Cytotoxicity against human DU145 cells assessed viable cells at 0.5 mM after 72 hrs by CCK-8 assay (reference value: 99.97 +/- 0.84 %). Put shortly:
(§1)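 DU-145 cells exposed 72 h to drug or drug equivalent at 0.5 mM or 1.5 mM. Viable cells read by CCK-8, absorbance 450 nm (630 nm reference). Viability % = treated viable cells / mean of untreated group (set 100%); reported as mean ± SEM; one-way ANOVA with Tukey test.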
On the technique in general: Tetrazolium dyes change colour on reduction, which living cells bring about.

For assay [4], the system named is DU-145. The experiment in a line: Cytotoxicity against human DU145 cells assessed viable cells at 1.5 mM after 72 hrs by CCK-8 assay (reference value: 100.00 +/- 2.47 %). In outline:
as §1

Turning to `CCCC(CCC)C(=O)O` [VALPROIC ACID], the Activity in the assay on DU-145 [1] is on record as 62.5%; in the assay with DU-145 [2] it was 25.8%; in the assay on DU-145 [3] it was 99.56%; with DU-145 [4], 79.87%.
The like results for `CCCC(CCC)C(=O)NCC(=O)N[C@@H](Cc1ccccc1)C(=O)N[C@@H](CC(C)C)C(=O)NCC(=O)N[C@H]1CSSC[C@@H](C(N)=O)NC(=O)[C@H](CC(=O)O)NC(=O)[C@@H]2CCCN2C(=O)CNC(=O)[C@H](CCCCN)NC(=O)[C@H](CC(=O)O)NC(=O)CNC(=O)[C@H](CCCNC(=N)N)NC1=O` ({Pentanoyl(2-Pr)}-GFLGCRGDKGPDC-NH2; disulfide 5-13) were, in that order, 76.3%, 15.7%, 69.3% and 38.96%.
Taken in the same sequence, the figures for `CC(C)C[C@H](NC(=O)[C@H](Cc1ccccc1)NC(=O)CN)C(=O)NCC(=O)N[C@H]1CSSC[C@@H](C(N)=O)NC(=O)[C@H](CC(=O)O)NC(=O)[C@@H]2CCCN2C(=O)CNC(=O)[C@H](CCCCN)NC(=O)[C@H](CC(=O)O)NC(=O)CNC(=O)[C@H](CCCNC(=N)N)NC1=O` (H-GFLGCRGDKGPDC-NH2; disulfide 5-13) were 73.7%, 17.7%, 70.52% and 58.67%.
